Measured values reported in ChEMBL document CHEMBL4145460, “Discovery of novel high potent and cellular active ADC type PTP1B inhibitors with selectivity over TC-PTP via modification interacting with C site” (Eur J Med Chem, 2018).

Legend:
Homo sapiens = organism: Homo sapiens; assay: Selective ratio of IC50 for human TCPTP to IC50 for recombinant human PTP1B
Procedure, shortened: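 Ratio of TCPTP IC50 to PTP1B IC50. Both measured with the same pNPP assay: 2 mM pNPP, pH 6.5 with DTT and EDTA, 30 min at 37 °C, NaOH stop, A405, logit-derived IC50.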

[1] = target: T1, Tyrosine-protein phosphatase non-receptor type 11 (Homo sapiens) (UniProt Q06124); assay: Inhibition of human GST-tagged SHP2 ([…] residues) expressed in Escherichia coli BL21-CondenPlus (DE3) at 25 uM using pNNP as substrate relative to control
T1 sequence (whole entry): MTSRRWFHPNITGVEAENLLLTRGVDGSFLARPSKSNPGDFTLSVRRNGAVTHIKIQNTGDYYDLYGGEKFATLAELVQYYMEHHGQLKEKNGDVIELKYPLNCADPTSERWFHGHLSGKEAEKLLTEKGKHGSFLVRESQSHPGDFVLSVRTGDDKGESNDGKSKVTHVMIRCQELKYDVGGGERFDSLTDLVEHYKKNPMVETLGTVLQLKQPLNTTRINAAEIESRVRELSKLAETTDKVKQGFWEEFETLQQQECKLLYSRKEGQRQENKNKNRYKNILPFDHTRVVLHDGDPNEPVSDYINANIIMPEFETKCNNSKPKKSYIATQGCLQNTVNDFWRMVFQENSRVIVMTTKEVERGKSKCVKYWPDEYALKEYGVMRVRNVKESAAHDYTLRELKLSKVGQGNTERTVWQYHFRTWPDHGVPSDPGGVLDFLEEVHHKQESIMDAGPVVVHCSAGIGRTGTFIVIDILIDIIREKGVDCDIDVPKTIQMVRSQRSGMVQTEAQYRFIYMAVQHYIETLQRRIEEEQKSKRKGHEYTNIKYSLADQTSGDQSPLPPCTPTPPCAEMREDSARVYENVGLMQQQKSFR

[2] = target: T2, Tyrosine-protein phosphatase non-receptor type 2 (Homo sapiens, UniProt P17706); assay: Inhibition of human TCPTP using pNNP as substrate after 30 mins
T2 sequence (P17706 whole entry): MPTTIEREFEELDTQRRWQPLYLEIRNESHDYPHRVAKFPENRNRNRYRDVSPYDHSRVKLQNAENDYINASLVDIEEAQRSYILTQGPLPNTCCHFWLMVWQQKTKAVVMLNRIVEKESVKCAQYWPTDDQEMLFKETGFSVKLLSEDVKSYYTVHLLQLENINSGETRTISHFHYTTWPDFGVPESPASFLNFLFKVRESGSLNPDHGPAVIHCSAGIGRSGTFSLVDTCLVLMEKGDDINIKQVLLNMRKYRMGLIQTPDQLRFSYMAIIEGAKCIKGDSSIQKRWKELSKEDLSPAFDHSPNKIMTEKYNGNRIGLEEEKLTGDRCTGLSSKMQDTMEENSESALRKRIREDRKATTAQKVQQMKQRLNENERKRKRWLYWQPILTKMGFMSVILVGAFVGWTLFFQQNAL

[3] = target: T3, Tyrosine-protein phosphatase non-receptor type 1 (Homo sapiens, UniProt P18031); assay: Inhibition of recombinant human PTP1B using pNNP as substrate after 30 mins
T3 sequence (P18031 whole entry): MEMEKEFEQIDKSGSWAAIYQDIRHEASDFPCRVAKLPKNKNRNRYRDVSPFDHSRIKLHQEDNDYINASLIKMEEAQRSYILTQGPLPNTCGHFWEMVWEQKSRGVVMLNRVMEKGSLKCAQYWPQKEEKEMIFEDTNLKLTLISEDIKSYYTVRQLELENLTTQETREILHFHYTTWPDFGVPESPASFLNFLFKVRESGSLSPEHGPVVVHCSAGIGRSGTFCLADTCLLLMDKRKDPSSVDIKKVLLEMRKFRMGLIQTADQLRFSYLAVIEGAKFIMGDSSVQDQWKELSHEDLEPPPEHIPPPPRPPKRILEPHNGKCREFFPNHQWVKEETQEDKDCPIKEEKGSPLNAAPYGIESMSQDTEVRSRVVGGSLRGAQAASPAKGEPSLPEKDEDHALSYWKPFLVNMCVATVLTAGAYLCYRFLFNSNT

[4] = target: T4, Tyrosine-protein phosphatase non-receptor type 6 (Homo sapiens, UniProt P29350); assay: Inhibition of human GST-tagged SHP1 (244 to 570 residues) expressed in Escherichia coli BL21-CondenPlus (DE3) using pNNP as substrate
T4 sequence (P29350 whole entry, the tested form may be a part): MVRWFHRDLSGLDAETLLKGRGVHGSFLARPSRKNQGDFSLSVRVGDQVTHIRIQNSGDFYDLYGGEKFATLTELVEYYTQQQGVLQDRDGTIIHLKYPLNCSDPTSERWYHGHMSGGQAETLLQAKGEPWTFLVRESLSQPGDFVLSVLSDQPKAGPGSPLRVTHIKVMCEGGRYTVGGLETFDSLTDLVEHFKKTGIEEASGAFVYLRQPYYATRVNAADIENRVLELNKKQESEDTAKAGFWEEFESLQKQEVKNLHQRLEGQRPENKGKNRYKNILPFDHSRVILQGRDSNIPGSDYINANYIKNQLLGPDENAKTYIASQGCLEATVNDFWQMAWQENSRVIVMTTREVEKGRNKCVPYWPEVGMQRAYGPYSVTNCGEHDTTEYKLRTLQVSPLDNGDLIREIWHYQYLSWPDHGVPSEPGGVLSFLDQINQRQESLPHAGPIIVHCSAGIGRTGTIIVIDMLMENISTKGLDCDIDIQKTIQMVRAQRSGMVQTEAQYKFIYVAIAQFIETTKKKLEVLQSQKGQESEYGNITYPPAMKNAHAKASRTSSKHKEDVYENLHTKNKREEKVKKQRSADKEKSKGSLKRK

[5] = target: T5, Receptor-type tyrosine-protein phosphatase F (Homo sapiens, UniProt P10586); assay: Inhibition of human GST-tagged LAR D1 (1275 to 1613 residues) expressed in Escherichia coli BL21-CondenPlus (DE3) using pNNP as substrate
T5 sequence (P10586 whole entry, the tested form may be a part): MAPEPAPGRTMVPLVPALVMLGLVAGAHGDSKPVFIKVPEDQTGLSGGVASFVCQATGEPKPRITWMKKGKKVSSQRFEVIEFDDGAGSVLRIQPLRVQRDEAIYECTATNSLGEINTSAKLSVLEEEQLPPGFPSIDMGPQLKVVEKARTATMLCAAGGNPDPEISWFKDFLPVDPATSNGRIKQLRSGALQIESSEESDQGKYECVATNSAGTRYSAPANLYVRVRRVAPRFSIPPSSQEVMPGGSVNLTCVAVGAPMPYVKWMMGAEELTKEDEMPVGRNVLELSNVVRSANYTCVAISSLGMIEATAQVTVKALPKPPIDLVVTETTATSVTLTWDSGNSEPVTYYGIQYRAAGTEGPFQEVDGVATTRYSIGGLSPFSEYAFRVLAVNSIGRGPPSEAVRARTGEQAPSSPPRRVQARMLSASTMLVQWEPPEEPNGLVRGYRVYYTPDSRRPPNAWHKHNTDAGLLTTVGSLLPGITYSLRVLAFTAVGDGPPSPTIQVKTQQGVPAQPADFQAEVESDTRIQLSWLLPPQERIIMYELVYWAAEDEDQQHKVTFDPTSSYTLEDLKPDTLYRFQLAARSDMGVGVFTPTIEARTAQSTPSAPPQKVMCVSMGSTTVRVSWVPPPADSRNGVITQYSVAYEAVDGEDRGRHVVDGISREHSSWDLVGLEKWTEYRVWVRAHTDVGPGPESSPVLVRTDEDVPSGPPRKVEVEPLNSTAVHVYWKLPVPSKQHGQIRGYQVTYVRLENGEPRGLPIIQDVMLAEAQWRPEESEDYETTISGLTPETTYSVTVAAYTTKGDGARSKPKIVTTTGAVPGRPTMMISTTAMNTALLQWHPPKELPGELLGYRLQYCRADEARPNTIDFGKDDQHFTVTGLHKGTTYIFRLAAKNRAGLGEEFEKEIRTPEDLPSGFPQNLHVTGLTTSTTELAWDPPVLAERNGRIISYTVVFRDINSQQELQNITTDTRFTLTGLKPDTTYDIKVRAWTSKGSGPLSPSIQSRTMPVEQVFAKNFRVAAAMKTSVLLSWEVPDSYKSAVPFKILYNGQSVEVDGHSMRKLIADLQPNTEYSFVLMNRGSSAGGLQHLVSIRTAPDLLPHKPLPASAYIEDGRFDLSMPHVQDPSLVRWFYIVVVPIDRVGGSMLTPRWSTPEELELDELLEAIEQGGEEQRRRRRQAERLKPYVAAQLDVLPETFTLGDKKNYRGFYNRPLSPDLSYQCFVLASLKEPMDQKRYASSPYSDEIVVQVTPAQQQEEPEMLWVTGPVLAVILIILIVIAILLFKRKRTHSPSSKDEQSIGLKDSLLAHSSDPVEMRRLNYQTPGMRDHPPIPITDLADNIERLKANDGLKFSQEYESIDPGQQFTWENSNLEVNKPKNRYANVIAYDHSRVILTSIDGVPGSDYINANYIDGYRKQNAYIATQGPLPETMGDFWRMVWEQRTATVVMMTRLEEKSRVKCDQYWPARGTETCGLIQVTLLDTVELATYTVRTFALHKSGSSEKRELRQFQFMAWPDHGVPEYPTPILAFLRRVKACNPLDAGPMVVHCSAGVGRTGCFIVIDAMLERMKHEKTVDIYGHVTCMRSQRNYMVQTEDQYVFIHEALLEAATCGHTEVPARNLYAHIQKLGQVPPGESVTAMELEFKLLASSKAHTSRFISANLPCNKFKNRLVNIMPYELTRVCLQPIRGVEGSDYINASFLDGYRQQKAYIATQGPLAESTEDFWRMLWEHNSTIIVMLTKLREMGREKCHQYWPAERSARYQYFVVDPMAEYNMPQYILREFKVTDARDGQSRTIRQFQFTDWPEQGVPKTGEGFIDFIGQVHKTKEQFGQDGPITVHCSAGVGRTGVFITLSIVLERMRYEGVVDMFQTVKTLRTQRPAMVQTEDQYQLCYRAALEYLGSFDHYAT

[6] = target: T5, Receptor-type tyrosine-protein phosphatase F; assay: Inhibition of human GST-tagged LAR D1 (1275 to 1613 residues) expressed in Escherichia coli BL21-CondenPlus (DE3) at 25 uM using pNNP as substrate relative to control
[7] = target: T6, Tyrosine-protein phosphatase non-receptor type 11 (Homo sapiens, UniProt Q06124); assay: Inhibition of human GST-tagged SHP2 ([…] residues) expressed in Escherichia coli BL21-CondenPlus (DE3) using pNNP as substrate
T6 sequence (Q06124 whole entry): T1 sequence (whole entry)

L6 [8] = assay: Antidiabetic activity in rat L6 cells assessed as increase in insulin-stimulated 2-NBDG uptake at 10 uM after 30 mins by fluorescent assay relative to control; type: functional
Procedure, shortened: (§1)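 Differentiated L6 myotubes rinsed with warm PBS, serum-starved (serum-free DMEM 3 h, 37 °C; figure legend says 2 h), then exposed to compound at […] for 4 h. Insulin 10 nM for 10 min at 37 °C in Krebs-Ringer phosphate buffer pH 7.4, then 2-NBDG added. Uptake read after 30 min by fluorescence at ex 485/em 535 nm. Background from cells with drug but no 2-NBDG. n = 3, mean ± SEM.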

L6 [9] = assay: Antidiabetic activity in rat L6 cells assessed as increase in insulin-stimulated 2-NBDG uptake at 0.5 uM after 30 mins by fluorescent assay relative to control; type: functional; procedure, shortened: as §1
L6 [10] = assay: Antidiabetic activity in rat L6 cells assessed as increase in insulin-stimulated 2-NBDG uptake at 2.5 uM after 30 mins by fluorescent assay relative to control; type: functional; procedure, shortened: as §1
[11] = target: T7, Tyrosine-protein phosphatase non-receptor type 1 (Homo sapiens) (UniProt P18031); assay: Inhibition of recombinant human PTP1B at 25 uM using pNNP as substrate after 30 mins relative to control
T7 sequence (whole entry): T3 sequence (P18031 whole entry)
Procedure, shortened: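 Recombinant PTP1B, 30 nM, with 2 mM pNPP, 1 mM dithiothreitol and 1 mM EDTA at pH 6.5. Compounds delivered from DMSO. Incubated 30 min at 37 °C, stopped with 2.5 M NaOH, pNP read at 405 nm.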

[12] = target: T4, Tyrosine-protein phosphatase non-receptor type 6; assay: Inhibition of human GST-tagged SHP1 (244 to 570 residues) expressed in Escherichia coli BL21-CondenPlus (DE3) at 25 uM using pNNP as substrate relative to control

Ratio IC50 (Homo sapiens)	IC50 [2] [nM]	IC50 [3] [nM]	IC50 [4] [nM]	SMILES	further results
4.1	870	209	2940	CCOc1cc(NS(C)(=O)=O)c(OCC)cc1CNC(=O)Nc1ccc(OCC)c(C(=O)Nc2ccc(C)cc2)c1	inhibition [1]: < 50%; IC50 [5]: 6950 nM
10.9	2020	184	8630	CCCNC(=O)c1cc(NC(=O)NCc2cc(OCC)c(NS(C)(=O)=O)cc2OCC)ccc1OCC	inhibition [1]: < 50%; inhibition [6]: < 50%
–	–	169	–	CCNC(=O)c1cc(NC(=O)NCc2cc(OCC)c(NS(C)(=O)=O)cc2OCC)ccc1OCC	–
17.3	1180	68.2	3450	CCCOc1ccc(NC(=O)NCc2cc(OCC)c(NS(C)(=O)=O)cc2OCC)cc1C(=O)OC	inhibition [6]: < 50%; IC50 [7]: 7760 nM
–	–	981	–	CCOc1cc(NS(C)(=O)=O)c(OCC)cc1CNC(=O)Nc1ccc(OCC)c(C(=O)Nc2cccc(OC)c2)c1	–
5.9	390	66.2	850	CCOc1cc(NS(C)(=O)=O)c(OCC)cc1CNC(=O)Nc1ccc(OCC)c(C(=O)Nc2ccc(OC)c(OC)c2)c1	Activity (L6 [8]): 25.8%; Activity (L6 [9]): 6.6%; IC50 [7]: 1590 nM; Activity (L6 [10]): 18.7%; IC50 [5]: 7340 nM
–	–	–	–	CCOc1cc(NS(C)(=O)=O)c(OCC)cc1CNC(=O)Nc1ccc(OCC)c(C(=O)Nc2ccccc2)c1	inhibition [11]: < 50%
–	–	–	–	CCOc1cc(NS(C)(=O)=O)c(OCC)cc1CNC(=O)Nc1ccc(OCC)c(C(=O)Nc2ccc(OC)cc2)c1	inhibition [11]: < 50%
36	670	18.6	1090	CCOc1cc(NS(C)(=O)=O)c(OCC)cc1CNC(=O)Nc1ccc(OCC)c(C(=O)OC)c1	Activity (L6 [8]): 22.9%; Activity (L6 [9]): 16.2%; IC50 [7]: 910 nM; Activity (L6 [10]): 22.4%; IC50 [5]: 5360 nM
45.9	7620	166	–	CCOc1cc(NS(C)(=O)=O)c(OCC)cc1CNC(=O)Nc1ccc(OCC)c(C(=O)NC)c1	inhibition [1]: < 50%; inhibition [6]: < 50%; inhibition [12]: < 50%
–	–	711	–	CCCCOc1ccc(NC(=O)NCc2cc(OCC)c(NS(C)(=O)=O)cc2OCC)cc1C(=O)OC	–
